ChEMBL document CHEMBL4138193, “Novel indole and triazole based hybrid molecules exhibit potent anti-adipogenic and antidyslipidemic activity by activating Wnt3a/β-catenin pathway” (Eur J Med Chem, 2018)
Active and inactive are the calls of the source. The rule behind the calls is not given here.

Tests used:
Syrian golden hamster [1] = assay: Induction of reverse cholestrol transport in high fat diet-induced dyslipidemia Syrian Golden hamster model assessed as reduction in adipocyte hypertrophy at 100 mg/kg, po administered for 1 week by H and E staining based assay; assay type: functional, organism-based; conditions: Mesocricetus auratus
Summary of the method: (§1)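 Male Syrian Golden hamsters on 45% kCal HFD, dosed 100 mg/kg p.o. in 0.5% NaCMC for one week, 4 per group. Food intake and body weight recorded daily. At the end, animals were saline-perfused and liver and eWAT were excised and weighed. Paraffin sections stained with H&E and imaged at 20x.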

3T3-L1 [2] = assay: Anti-adipogenic activity in mouse 3T3L1 cells assessed as inhibition of adipogenesis after 20 mins by Oil Red O staining based assay; assay type: functional, cell-based; conditions: 3T3-L1, 20 min
Summary of the method: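 3T3-L1 preadipocytes differentiated with compound at 0.1, 1, 3, 10, 30, 100 and 300 µM. Oil red O absorbance read at 492 nm, concentrations log-transformed and fitted by non-linear regression to give IC50. Two to three independent experiments, mean ± SEM.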

Mus musculus [3] = species: Mus musculus; assay: Activation of Wnt3a/beta-catenin in differentiated mouse 3T3L1 cells assessed as upregulation of phosphorylated beta-catenin expression at 20 uM after 16 to 24 hrs by Western blot analysis
Summary of the method: (§2)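 3T3-L1 preadipocytes grown to confluence in high-glucose DMEM/10% FBS, then given differentiation media (0.5 mM IBMX, 5 µg/ml insulin, 250 nM dexamethasone) with or without 20 µM compound. Protein isolated at set time points, lysed with protease/phosphatase inhibitors, BCA-quantified, resolved by 8–12% SDS-PAGE, immunoblotted with ECL detection. β-actin loading control, densitometry normalized to actin, n=3.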

3T3-L1 [4] = assay: Induction of Wnt5a mRNA expression in mouse 3T3L1 cells at 20 uM by qRT-PCR analysis; assay type: functional, cell-based
Summary of the method: (§3)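 3T3-L1 cells induced with MDI differentiation medium with or without 20 µM. RNA isolated with TRIzol and 500 ng reverse-transcribed to cDNA for real-time PCR. n=3 with triplicates, mean ± SD; one-way ANOVA with Bonferroni post-test.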

Mus musculus [5] = species: Mus musculus; assay: Activation of Wnt3a/beta-catenin in mouse 3T3L1 cells assessed as increase in CREB mRNA expression at 20 uM by qRT-PCR analysis; assay type: cell-based
Summary of the method: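 3T3-L1 cells differentiated with IBMX/dexamethasone/insulin media with or without 20 µM compound over the differentiation period. RNA extracted with TRIZOL, 500 ng reverse-transcribed to cDNA, then quantitative real-time PCR. Three independent experiments run in triplicate, mean ± SD, one-way ANOVA with Bonferroni posttest.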

3T3-L1 [6] = assay: Upregulation of wnt3a mRNA expression in mouse 3T3L1 cells at 20 uM by qRT-PCR analysis; assay type: functional, cell-based; summary of the method: as §3
3T3-L1 [7] = assay: Anti-adipogenic activity in mouse differentiated 3T3L1 cells assessed as inhibition of adipogenesis at 20 uM after 20 mins by Oil Red O staining based assay; assay type: functional
Summary of the method: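 3T3-L1 preadipocytes given 20 µM compound with differentiation media. Oil red O stain (20 min) extracted, absorbance at 492 nm measured against MDI+ control, n=3, mean ± SD, Student t test.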

Syrian golden hamster [8] = assay: Induction of reverse cholestrol transport in high fat diet-induced dyslipidemia Syrian Golden hamster model assessed as increase in ABCA1 mRNA expression in eWAT at 100 mg/kg, po administered for 1 week by qRT-PCR analysis; assay type: functional, organism-based; conditions: Mesocricetus auratus
Mus musculus [9] = species: Mus musculus; assay: Activation of Wnt3a/beta-catenin in mouse 3T3L1 cells assessed as down-regulation of cyclinD3 expression at 20 uM after 16 to 24 hrs in presence of FH353 by Western blot analysis; assay type: cell-based
Summary of the method: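 Confluent 3T3-L1 cells given differentiation media (IBMX/insulin/dexamethasone) with 20 µM compound, with or without the β-catenin/TCF inhibitor FH353 (10 µM). Proteins isolated at 16 and 24 h and Western blotted after SDS-PAGE and nitrocellulose transfer. Blocking in 5% milk/TBS-T, primary antibody overnight at 4 °C, chemiluminescent detection, β-actin control, three independent experiments.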

Syrian golden hamster [10] = assay: Induction of reverse cholestrol transport in high fat diet-induced dyslipidemia Syrian Golden hamster model assessed as increase in HNF1alpha mRNA expression in liver at 100 mg/kg, po administered for 1 week by qRT-PCR analysis; assay type: functional, organism-based; conditions: Mesocricetus auratus
3T3-L1 [11] = assay: Cell cycle arrest in mouse 3T3L1 cells assessed as accumulation at G1/S phase at 20 uM after 24 hrs in presence of beta-catenin/TCF complex inhibitor FH353 by propidium iodide-staining based flow cytometry; assay type: functional
Summary of the method: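 3T3-L1 cells exposed to 20 µM with or without FH353 (10 µM) in differentiation medium for 16 and 24 hr. Cells fixed in ice-cold 70% ethanol, stained with PI (40 µg/ml, RNase A buffer, 30 min, room temperature) and analysed by flow cytometry; representative of three experiments.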

C3H 10T1/2 = assay: Anti-adipogenic activity in mouse differentiated C3H10T1/2 cells assessed as reduction in lipid accumulation at 5 to 20 uM after 20 mins by Oil Red O staining based microscopic method; assay type: functional, cell-based
Summary of the method: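 C3H10T1/2 or hMSC adipocytes differentiated alongside 5, 10 or 20 µM compound in differentiation media, stained with Oil red O. Images taken by bright-field microscopy at 10x and 20x, representative of three independent experiments.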

Mus musculus [12] = species: Mus musculus; assay: Activation of Wnt3a/beta-catenin in differentiated mouse 3T3L1 cells assessed as down-regulation of C/EBPalpha protein expression at 20 uM after 16 to 24 hrs by Western blot analysis; summary of the method: as §2
Homo sapiens = species: Homo sapiens; assay: Anti-adipogenic activity in human differentiated MSC assessed as reduction in lipid accumulation at 5 to 20 uM after 20 mins by Oil Red O absorbance method; assay type: functional
Summary of the method: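 C3H10T1/2 or human MSC differentiated with IBMX/insulin/dexamethasone media containing 5, 10 or 20 µM compound. Cells stained with Oil red O (0.36% in 60% isopropanol, 20 min), dye extracted with isopropanol, absorbance read at 492 nm. n=3, mean ± SD, Student t test against MDI group.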

Syrian golden hamster [13] = assay: Induction of reverse cholestrol transport in high fat diet-induced dyslipidemia Syrian Golden hamster model assessed as increase in PPARalpha mRNA expression in liver at 100 mg/kg, po administered for 1 week by qRT-PCR analysis; assay type: functional, organism-based; conditions: Mesocricetus auratus
Syrian golden hamster [14] = assay: Induction of reverse cholestrol transport in high fat diet-induced dyslipidemia Syrian Golden hamster model assessed as decrease in CYP7A1 mRNA expression in liver at 100 mg/kg, po administered for 1 week by qRT-PCR analysis; assay type: functional, organism-based; conditions: Mesocricetus auratus
Syrian golden hamster [15] = assay: Induction of reverse cholestrol transport in high fat diet-induced dyslipidemia Syrian Golden hamster model assessed as reduction in weight gain at 100 mg/kg, po administered for 1 week; assay type: functional, organism-based; conditions: Mesocricetus auratus; summary of the method: as §1
3T3-L1 [16] = assay: Induction of Wnt10a mRNA expression in mouse 3T3L1 cells at 20 uM by qRT-PCR analysis; assay type: functional, cell-based; summary of the method: as §3
Mus musculus [17] = species: Mus musculus; assay: Activation of Wnt3a/beta-catenin in mouse 3T3L1 cells assessed as induction of TCF1 expression at 20 uM after 16 to 24 hrs by Western blot analysis; assay type: cell-based

Structure (SMILES): Cc1ccc(S(=O)(=O)N(Cc2cn(Cc3cccc(F)c3F)nn2)Cc2cn(S(=O)(=O)c3ccc(C)cc3)c3ccccc23)cc1
- Activity (Syrian golden hamster [1]): Active
- IC50 (3T3-L1 [2]): 1700 nM
- Activity (Mus musculus [3]): Active
- Activity (3T3-L1 [4]): inactive
- Activity (Mus musculus [5]): Active
- Activity (3T3-L1 [6]): Active
- inhibition at 20 µM (3T3-L1 [7]): 71.5%
- Activity (Syrian golden hamster [8]): Active
- Activity (Mus musculus [9]): inactive
- Activity (Syrian golden hamster [10]): Active
- Activity (3T3-L1 [11]): inactive
- Activity (C3H 10T1/2): Active
- Activity (Mus musculus [12]): Active
- Activity (Homo sapiens): Active
- Activity (Syrian golden hamster [13]): Active
- Activity (Syrian golden hamster [14]): Active
- Activity (Syrian golden hamster [15]): Active
- Activity (3T3-L1 [16]): inactive
- Activity (Mus musculus [17]): Active
